MsrA act: bovine methionine sulfoxide reductase A activation | 0.3% of 360,000 active | purified bovine MsrA, absorbance read-out | activation, % at 10.6 µM; in the data active = activation above about 7.5%;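 also: 0% = vehicle and 100% = reference activator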
VIM-2 inh: blocks Pseudomonas aeruginosa VIM-2 metallo-beta-lactamase; purified VIM-2, nitrocefin hydrolysis, epi-absorbance fluorescence; inhibition, % at 5.6 µM; 0.89% of 290,000 active;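 active = inhibition above the mean of all tested compounds plus 3 SD, cutoff set per screening run, cut at about 7.5% in these data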;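 also: red hydrolysis product quenches plate fluorescence so inhibitors raise well fluorescence; 0% = enzyme with DMSO and 100% = DMSO without enzyme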
PKA-R2B activ: activators of human PKA-R2B complex; P22694+P31323; PKA-R2B holoenzyme dissociation, Cy5-IP20 fluorescence polarization; R2B truncated from residue 108, S112A mutant; 0% DMSO only, 100% 113 µM cGMP; activation, % at 11.4 µM; 0.079% of 340,000 active;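 active = activation above a cutoff set at the mean over all compounds plus 3 SD, cut at about 18% in these data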;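 also: higher means more holoenzyme dissociation and a rise in polarization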
Target sequence (P31323 whole entry, looked up, other chains not shown, the tested form may be a part): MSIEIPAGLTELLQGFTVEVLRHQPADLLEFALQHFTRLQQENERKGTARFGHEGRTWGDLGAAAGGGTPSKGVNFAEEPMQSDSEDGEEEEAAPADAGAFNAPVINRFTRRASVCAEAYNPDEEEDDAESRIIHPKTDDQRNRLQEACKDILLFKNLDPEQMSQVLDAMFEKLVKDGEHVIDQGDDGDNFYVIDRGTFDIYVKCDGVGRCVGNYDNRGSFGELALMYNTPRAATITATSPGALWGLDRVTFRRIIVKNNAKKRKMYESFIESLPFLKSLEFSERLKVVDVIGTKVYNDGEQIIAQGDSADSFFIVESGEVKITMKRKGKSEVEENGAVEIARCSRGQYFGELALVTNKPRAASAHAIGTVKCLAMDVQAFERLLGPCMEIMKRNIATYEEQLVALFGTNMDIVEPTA
IMP-1 inhibitor: blocks Pseudomonas aeruginosa IMP-1 metallo-beta-lactamase; purified IMP-1, nitrocefin hydrolysis, epi-absorbance fluorescence; inhibition, % at 5.6 µM; 0.45% of 290,000 active;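 active = inhibition above the mean plus 3 SD of all compounds in the same screening run, cut at about 4.5% in these data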;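 also: 0% = IMP-1 with DMSO and 100% = DMSO wells lacking enzyme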
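assay system = purified recombinant IMP-1 metallo-beta-lactamase enzyme | schedule = 15 min preincubation plus 25 min reaction at 25 °C | signal = Epi-absorbance fluorescence, 480 nm excitation, 530 nm emission | read-out basis = percent inhibition from optical density relative to buffer-blank wells | controls = IMP-1 with DMSO as 0%, enzyme-free DMSO as 100%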
PKA-R1A act: activates the PKA-R1A holoenzyme complex. P00514+P68181. PKA-R1A dissociation, Cy5-IP20 fluorescence polarization; scaled: DMSO 0%, 113 µM cGMP 100%. activation, % at 11.4 µM. 0.083% of 340,000 active;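 active = percent activation above the mean of all tested compounds plus 3 SD, cut at about 19% in these data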;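 also: higher means more PKAc released from R1A so a rise in polarization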
MsrA inhibitor: inhibitors of bovine MsrA. 0.75% of 360,000 active. purified bovine MsrA, absorbance read-out. inhibition, % at 15.5 µM;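 also: 0% = vehicle wells with enzyme and 100% = reference inhibitor wells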
MsrA inh confirm: bovine MsrA inhibition, confirmed; inhibition, % at 15.5 µM; 41% of 2,300 active; purified bovine MsrA, absorbance read-out; AID 651822; shares compounds with MsrA inhibitor;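 also: coupled to thioredoxin reductase with NADPH and selenocystamine and DMSO as substrate; 0% = vehicle only and 100% = full effect of reference inhibitor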
* hit, by the source's call; . = no result shown. Most compounds without a hit are left out; they make up all but 2.1% or so of the library. Rule as the data show it, unless noted: active = inhibition above about 4.5%; inactive = the rest.

SMILES	MsrA act	VIM-2 inh	PKA-R2B activ	IMP-1 inhibitor	PKA-R1A act	MsrA inhibitor	MsrA inh confirm
NS(=O)(=O)c1ccc(-c2ccc(/C=N/NC(=O)c3ccccc3O)o2)cc1	-5	-4	8	-1	11	4.9*	4
C[C@@H]1C=CCCO[C@]12C(=O)N(CC1CC1)c1cccc(Br)c12	.	.	.	.	.	0	.
O=C(NC1CCCCC1)C1c2ccccc2OCC(=O)N1Cc1ccccn1 (stereo unspecified)	-6	.	.	.	.	0	.
CC12CCC(c3c(CO)nn(-c4ccccc4)c31)C2(C)C (stereo unspecified)	2	-3	-5	1	-1	0	.
O=C(NCC(c1ccco1)N1CCCCC1)c1ccc([N+](=O)[O-])s1 (stereo unspecified)	-1	.	.	.	.	6.0*	4
CC(=O)C1=C(O)C(=O)N(Cc2cccnc2)C1c1ccccc1 (stereo unspecified)	-7	-1	-1	-3	8	6.4*	2
CCOc1cc(/C=N/NC(=O)C(=O)NCc2cccnc2)ccc1O	-8	-4	5	-5	1	5.7*	4
c1cc2c3c(cccc3c1)NC1(CCCC1)N2	-3	.	-5	.	5	1	.
COc1cccc(CNS(=O)(=O)c2cc(Br)ccc2Br)c1OC	.	.	.	.	.	0	.
COc1ccc(/C=C(\C#N)C(=O)N=CN(C)C)cc1	-2	-2	-2	-2	-6	1	.
Cc1c(C=N)c(O)n(C)c(=O)c1C#N	-6	-1	2	-2	4	5.2*	6.6*
COc1ccc(/C=N/Nc2ccc(C(=O)O)cc2)c(OC)c1OC	-6	-4	4	-3	7	5.8*	5.5*
Cc1ccc(S(=O)(=O)N2CCCCC2)cc1NC(=O)CSc1nnc(C2CC2)n1N	-1	.	-7	.	8	0	.
COc1ccc(-c2cc(C(=O)N/N=C/c3ccc4c(c3)OCO4)c3ccccc3n2)c(OC)c1	-3	-1	-3	-4	15	5.8*	4
CCOC(=O)c1c(NC(=O)c2cccc([N+](=O)[O-])c2C(=O)O)sc2c1CCCC2	-3	4	3	-2	-4	2	.
Cc1ccc(Cl)cc1NC1=C/C(=N\S(=O)(=O)c2cccs2)c2ccccc2C1=O	2	-4	-3	-2	2	5.6*	8.2*
O=C(N/N=C\C=C\c1ccc2c(c1)OCO2)c1cccnc1	-15	-3	-16	-2	-4	8.0*	5.7*
O=S1(=O)C=C(Sc2ccc(Cl)cc2)c2ccccc2C1Cc1ccc(F)cc1 (stereo unspecified)	.	.	.	.	.	1	.
CCc1cc(-c2[nH]ncc2-c2ccc(OC)cc2)c(O)cc1O	-1	-3	-13	-2	-5	7.1*	3
CN(C)c1ccc(/C=N/NC(=O)CNC(=O)c2ccncc2)cc1	-7	-4	-1	-2	16	5.1*	5.1*
O=C(Nc1ccc2c(c1)OCO2)c1noc2c1CCCC2	-2	-1	3	-2	0	-1	.
CC(=O)c1ccc(N/N=C2/CCCNC2=O)cc1	-8	-3	.	-3	.	7.4*	6.2*
COc1cc(/C=N/NC(=O)c2cc(-c3ccco3)nc3ccccc23)cc(OC)c1O	-7	0	-7	-3	-18	4.7*	3
COCCNC(=O)/C(C#N)=C/C=C/c1ccccc1	-4	-3	-1	-1	-5	7.1*	5.3*
N#C/C(=C(\O)c1ccco1)c1ccccn1	-4	-5	2	-3	12	5.1*	2
SMILES	MsrA act	VIM-2 inh	PKA-R2B activ	IMP-1 inhibitor	PKA-R1A act	MsrA inhibitor	MsrA inh confirm
Cc1nc(NC(=O)c2ccc(Br)s2)sc1C(=O)N(C)C	-13	-1	-5	-3	4	5.0*	2
COC(=O)CSc1nc(N2CCOCC2)c2c(c1C#N)CCCC2	-2	-1	-6	-3	-2	8.2*	6.9*
Cc1cc([N+](=O)[O-])ccc1Nc1nc2ccccc2n2cnnc12	5	5	3	-3	2	6.4*	8.3*
O=C(O)CC1SC(N/N=C/c2ccc(Br)cc2)NC1=O (stereo unspecified)	-6	-1	1	-4	-8	4.9*	2
N#C/C(=C/Nc1ccccc1C(=O)O)C(N)=O	-9	0	-1	0	-2	5.8*	6.8*
CC(C)(C)C(=O)Nc1sc2c(c1C#N)CCC2	-4	2	-9	-4	0	5.9*	4.7*
Cc1cc(C)c(S(=O)(=O)/N=C2\C=C(Nc3ccc(C(=O)O)cc3)C(=O)c3ccccc32)c(C)c1	-1	-1	-13	-5	3	19*	21*
O=C(O)c1ccc(/C=C/C(=O)c2ccc3c(c2)OCCCO3)cc1	-5	0	0	-1	-2	6.5*	2
O=C(Nc1ccc(Cl)cc1)c1csc([C@@H]2C[C@H](O)[C@@H](CO)O2)n1	0	.	.	.	.	-1	.
Cc1[nH]c2ccccc2c1/C=N/NC(=O)c1cccc(F)c1	-8	-1	-5	-2	7	4.8*	4
O=C(NCc1ccco1)c1ccc(=O)oc1	-6	-3	0	-3	4	7.9*	6.2*
COc1cccc2cc(C(=O)Oc3ccc(NC(C)=O)cc3)c(=O)oc12	-3	0	11	2	5	4.7*	1
COc1c(F)cccc1C1=CC(=O)C[C@H](c2ccc(F)cc2)C1	-5	.	0	.	-6	1	.
CC(=O)c1ccc(-c2ccc(C(=O)NC3CC(C)(C)NC(C)(C)C3)o2)cc1	-4	.	-11	.	-1	5.4*	5.3*
COCCc1nc2ccc(C(=O)N(C)Cc3cccc(-n4cccn4)c3)cc2o1	-4	-3	9	-3	11	2	.
CCCN(C)C[C@H]1Oc2ncc(Br)cc2C(=O)N([C@@H](C)CO)C[C@@H]1C	-5	.	-4	.	2	2	.
COc1ccc(CN=C(C#N)C2=C(O)c3ccccc3C2=O)cc1	-7	-2	-3	-3	-3	2	.
O=C(/C=C\c1cccs1)c1c(O)ccc2ccc(=O)oc12	-7	-1	-4	-1	-11	5.4*	6.3*
Cc1nc(NC(=O)c2ccccc2)sc1-c1cc(C(=O)N2CCOCC2)nn1Cc1ccccc1	-2	.	5	.	-8	-1	.
CCn1c(SCC(=O)N2CCCC2)nc2c1c(=O)n(C)c(=O)n2C	-4	-2	-8	-4	8	0	.
COc1ccc(/C=N/NC(=O)c2cc(-c3ccccc3)nc3ccccc23)cc1O	-4	-4	-19	-4	-12	2	.
CC(C)(C)C(=O)Nc1nnc(-c2ccncc2)o1	-4	-3	2	-4	-14	3	.
CC(=O)c1sc(N2CCOCC2)nc1-c1ccccc1	-3	-4	-2	-4	-1	1	.

Bioassay records from PubChem BioAssay.
